Test results as given in ChEMBL document CHEMBL3774324, “iPSC Neuronal Assay Identifies Amaryllidaceae Pharmacophore with Multiple Effects against Herpesvirus Infections” (ACS Med Chem Lett, 2016).
pEC50: −log10 of the molar value. Active and inactive are the calls of the source. The calls are words filed in the database; no cut-off is given here.

Legend:
[1] = test system: Human alphaherpesvirus 1; assay: Antiviral activity against HSV1 KOS ATCC VR1493 infected in African green monkey Vero cells assessed as reduction in EGFP-positive cells at 10 uM treated at 2 hrs post infection measured 24 hrs post infection by flow cytometric analysis relative to control; format: functional
Procedure, shortened: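 Vero cells infected with EGFP-expressing HSV-1 at MOI 1, then given medium with 10 μM test agent (DMSO vehicle) at 2 hpi. Percentage of EGFP+ cells read by flow cytometry at 24 hpi against untreated infected cultures. Mean of three independent experiments, SD.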

[2] = test system: Human alphaherpesvirus 1; assay: Antiviral activity against HSV1 KOS ATCC VR1493 infected in African green monkey Vero cells assessed as reduction in virus yield at 10 uM treated at 2 hrs post infection measured 48 hrs post infection by flow cytometric analysis relative to control; format: functional, organism-based
[3] = test system: Human alphaherpesvirus 1; assay: Antiviral activity against HSV1 KOS ATCC VR1493 infected in human iPSC cells assessed as reduction in EGFP-positive cells at 10 uM treated at 2 hrs post infection measured 24 hrs post infection by flow cytometric analysis relative to control; format: functional
Procedure, shortened: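 Human iPSC-derived neurons infected with engineered EGFP HSV-1 at MOI 0.3 and treated with 10 μM at 2 hpi (DMSO vehicle). Percentage of EGFP+ cells measured by flow cytometry at 24 hpi relative to untreated infected cultures. Average of three independent experiments, SD.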

[4] = test system: Human alphaherpesvirus 1; assay: Antiviral activity against HSV1 KOS ATCC VR1493 infected in human iPSC cells assessed as reduction in virus yield at 10 uM treated at 2 hrs post infection measured 48 hrs post infection by flow cytometric analysis relative to control; format: functional, organism-based
[5] = test system: Human alphaherpesvirus 1; assay: Antiviral activity against HSV1 KOS ATCC VR1493 infected in human iPSC cells assessed as viral DNA replication at 10 uM measured 24 hrs post infection by FISH analysis; format: functional, organism-based
Procedure, shortened: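 HSV-1-infected iPSC-neurons (MOI 0.3), treated with 10 μM at 2 hpi. Fluorescent in situ hybridisation with HSV-1 DNA probe to detect viral DNA replication at 24 hpi.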

[6] = test system: Human alphaherpesvirus 1; assay: Antiviral activity against HSV1 KOS ATCC VR1493 infected in human iPSC cells assessed as reduction in viral DNA copy at 10 uM measured 24 hrs post infection by RT-qPCR analysis relative to control; format: functional
Procedure, shortened: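 iPSC-neurons infected with HSV-1 (MOI 0.3) and treated with 10 μM at 2 hpi. DNA extracted at 24 hpi. Viral DNA copy number measured by qPCR relative to infected untreated cells.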

[7] = test system: Human alphaherpesvirus 1; assay: Antiviral activity against HSV1 KOS ATCC VR1493 infected in human iPSC cells assessed as reduction in expression of ICP4 gene at 10 uM measured 24 hrs post infection by RT-qPCR analysis; format: functional, organism-based
Procedure, shortened: (§1)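 iPSC-neurons infected with HSV-1 (MOI 0.3) and treated with 10 μM at 2 hpi. RT-qPCR of ICP4 and viral DNA polymerase transcripts at 24 hpi.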

[8] = test system: Human alphaherpesvirus 1; assay: Antiviral activity against HSV1 KOS ATCC VR1493 infected in human iPSC cells assessed as reduction in expression of DNA polymerase gene at 10 uM measured 24 hrs post infection by RT-qPCR analysis; format: functional, organism-based; procedure, shortened: as §1
[9] = Cytotoxicity against human iPSC cells assessed as cell viability at 0.1 to 50 uM after 24 to 48 hrs by live/dead fixable viability dye-based flow cytometric analysis
Procedure, shortened: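 Viability of iPSC-neurons exposed to test agent over 100 nM to 50 μM.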

[10] = test system: Human alphaherpesvirus 3; assay: Antiviral activity against VZV infected in human ARPE19 cells at 10 uM treated at 2 hrs post infection measured 48 hrs post infection by luciferase assay relative to control; format: functional
Procedure, shortened: (§2)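 ARPE-19 retinal pigment epithelial cells infected with VZV carrying luciferase under the late ORF9 promoter at 1000 PFU/well. Compound added 2 hpi. Luciferase counts per second read at 48 hpi.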

[11] = test system: Human alphaherpesvirus 3; assay: Antiviral activity against VZV infected in human ARPE19 cells treated at 2 hrs post infection measured 48 hrs post infection by luciferase assay; format: functional, organism-based; conditions: Human alphaherpesvirus 3, ARPE-19; procedure, shortened: as §2
[12] = Cytotoxicity against human ARPE19 cells assessed as cell viability at 0.1 to 50 uM after 24 to 48 hrs by live/dead fixable viability dye-based flow cytometric analysis; conditions: arpe-19, 50 µM
[13] = test system: Human alphaherpesvirus 1; assay: Induction of sodium butyrate-induced reactivation of HSV1 KOS ATCC VR1493 infected in human iPSC cells assessed as increase in EGFP-positive cells at 10 uM measured after 5 days of withdrawal by flow cytometric analysis relative to 5BVdU/IFN-alpha-treated cells; format: functional
[14] = test system: Human alphaherpesvirus 1; assay: Induction of sodium butyrate-induced reactivation of HSV1 KOS ATCC VR1493 infected in human iPSC cells assessed as increase in EGFP-positive cells at 10 uM measured after 5 days of withdrawal in presence of IFN-alpha by flow cytometric analysis relative to 5BVdU/[…]-treated cells; format: functional
[15] = test system: Human alphaherpesvirus 1; assay: Induction of sodium butyrate-induced reactivation of HSV1 KOS ATCC VR1493 infected in human iPSC cells assessed as decrease in EGFP MFI at 10 uM measured after 5 days of withdrawal relative to 5BVdU/IFN-alpha-treated cells; format: functional
[16] = test system: Human alphaherpesvirus 1; assay: Induction of sodium butyrate-induced reactivation of HSV1 KOS ATCC VR1493 infected in human iPSC cells assessed as decrease in EGFP MFI at 10 uM measured after 5 days of withdrawal in presence of IFN-alpha relative to 5BVdU/IFN-alpha-treated cells; format: functional
[17] = test system: Human alphaherpesvirus 1; assay: Induction of sodium butyrate-induced reactivation of HSV1 KOS ATCC VR1493 infected in human iPSC cells assessed as reduction in EGFP/RFP-positive cells at 10 uM measured after 5 days of withdrawal by flow cytometric analysis relative to 5BVdU/[…]-treated cells; format: functional, organism-based
[18] = test system: Human alphaherpesvirus 1; assay: Induction of sodium butyrate-induced reactivation of HSV1 KOS ATCC VR1493 infected in human iPSC cells assessed as reduction in EGFP/RFP-positive cells at 10 uM measured after 5 days of withdrawal in presence of IFN-alpha by flow cytometric analysis relative to 5BVdU/[…]-treated cells; format: functional, organism-based
[19] = test system: Human alphaherpesvirus 1; assay: Induction of sodium butyrate-induced reactivation of HSV1 KOS ATCC VR1493 infected in human iPSC cells assessed as decrease in EGFP/RFP MFI at 10 uM measured after 5 days of withdrawal relative to 5BVdU/IFN-alpha-treated cells; format: functional, organism-based
[20] = test system: Human alphaherpesvirus 1; assay: Induction of sodium butyrate-induced reactivation of HSV1 KOS ATCC VR1493 infected in human iPSC cells assessed as decrease in EGFP/RFP MFI at 10 uM measured after 5 days of withdrawal in presence of IFN-alpha relative to 5BVdU/IFN-alpha-treated cells; format: functional, organism-based
[21] = test system: Human alphaherpesvirus 1; assay: Antiviral activity against HSV1 KOS ATCC VR1493 infected in human iPSC cells assessed as reduction in expression of ICP4 at 10 uM measured 24 hrs post infection by western blot analysis; format: functional, organism-based
[22] = test system: Human alphaherpesvirus 1; assay: Antiviral activity against HSV1 KOS ATCC VR1493 infected in human iPSC-derived neurons assessed as reduction in EGFP-positive cells treated at 2 hrs post infection measured 24 hrs post infection by flow cytometric analysis; conditions: Human alphaherpesvirus 1, KOS ATCC VR1493, iPSC-derived neurons
[23] = test system: Human alphaherpesvirus 1; assay: Antiviral activity against HSV1 KOS ATCC VR1493 infected in African green monkey Vero cells assessed as viral titre at 50 uM treated at 2 hrs post infection measured 48 hrs post infection by […] relative to control; format: functional
[24] = test system: Human alphaherpesvirus 1; assay: Antiviral activity against HSV1 KOS ATCC VR1493 infected in human iPSC cells assessed as viral DNA replication at 50 uM measured 24 hrs post infection by FISH analysis; format: functional, organism-based
Procedure, shortened: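 iPSC-derived neurons were infected with engineered HSV-1 at MOI 0.3 and given drug 2 hpi. Viral DNA replication was scored by fluorescent in situ hybridization with an HSV-1 DNA probe, counting hybridizing signals.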

[25] = test system: Human alphaherpesvirus 1; assay: Antiviral activity against HSV1 KOS ATCC VR1493 infected in human iPSC cells assessed as reduction in expression of ICP4 gene at 50 uM measured 24 hrs post infection by RT-qPCR analysis; format: functional, organism-based
Procedure, shortened: (§3)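 Human iPSC-derived neurons were infected with engineered HSV-1 at MOI 0.3 and treated 2 hpi (DMSO vehicle). RNA was taken 24 hpi, and viral ICP4 and viral DNA polymerase transcripts were quantified by RT-qPCR relative to infected untreated cells.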

[26] = test system: Human alphaherpesvirus 1; assay: Antiviral activity against HSV1 KOS ATCC VR1493 infected in human iPSC cells assessed as reduction in expression of DNA polymerase gene at 50 uM measured 24 hrs post infection by RT-qPCR analysis; format: functional, organism-based; procedure, shortened: as §3
[27] = test system: Human alphaherpesvirus 1; assay: Antiviral activity against HSV1 KOS ATCC VR1493 infected in human iPSC cells assessed as reduction in expression of ICP4 at 50 uM measured 24 hrs post infection by western blot analysis; format: functional, organism-based

SMILES: O=C1N[C@H]2[C@H](O)[C@H](O)[C@@H](O)C[C@@H]2c2cc3c(cc21)OCO3
- fold change (FC) [1]: 19.6
- Activity [2]: Active
- fold change (FC) [3]: 28
- Activity [4]: Active
- Activity [5]: Active
- fold change (FC) [6]: >1800
- Activity [7]: Active
- Activity [8]: Active
- Activity [9]: Non-toxic
- fold change (FC) [10]: 220
- pEC50 [11]: 6.82
- Activity [12]: Non-toxic
- fold change (FC) [13]: 2.9
- fold change (FC) [14]: 2.1
- fold change (FC) [15]: 1.6
- fold change (FC) [16]: 2.5
- Activity [17]: Active
- Activity [18]: Active
- Activity [19]: Active
- Activity [20]: Active
- Activity [21]: Active
- pEC50 [22]: 7.00

SMILES: O=C1N[C@@H]2C(=C[C@H](O)[C@@H](O)[C@H]2O)c2cc3c(c(O)c21)OCO3 [NARCICLASINE]
- fold change (FC) [1]: 10.6
- Activity [2]: Active
- fold change (FC) [3]: 69
- Activity [4]: Active
- Activity [5]: Active

SMILES: O=C1N[C@H]2[C@H](O)[C@@H](O)[C@@H](O)C[C@@H]2c2cc3c(cc21)OCO3
- Activity [1]: inactive
- Activity [2]: inactive
- Activity [5]: inactive

SMILES: Nc1nc2c(ncn2COCCO)c(=O)[nH]1 [ACYCLOVIR]
- Activity [23]: 33.3 PFU/ml
- Activity [24]: Active
- Activity [25]: Active
- Activity [26]: Active
- Activity [9]: Non-toxic
- Activity [12]: Non-toxic
- Activity [27]: Active
- pEC50 [22]: 7.15

SMILES: COC(=O)N[C@H]1C(=O)C[C@@H](O)C[C@@H]1c1ccc2c(c1)OCO2
- Activity [1]: inactive
- Activity [2]: inactive
- Activity [5]: inactive

SMILES: O=C1N[C@H]2[C@H](O)C[C@@H](O)C[C@@H]2c2cc3c(cc21)OCO3
- Activity [1]: inactive
- Activity [2]: inactive
- Activity [5]: inactive

SMILES: O=C1N[C@H]2[C@H](O)[C@H](O)[C@@H](O)[C@H](O)[C@@H]2c2cc3c(c(O)c21)OCO3 [PANCRATISTATIN]
- fold change (FC) [1]: 8.3
- Activity [2]: Active
- fold change (FC) [3]: 62
- Activity [4]: Active
- Activity [5]: Active
